MrgX1 ag – agonists of human MrgX1 receptor; Q96LB2; MrgX1-HEK293 cells, Fluo-4 calcium fluorescence, agonist mode; stronger effect = higher value; B-score at 10 µM; 0.44% of 310,000 active;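 active means calcium response B-score plate-corrected fluorescence ratio at least 3 library SD, with starting fluorescence B-score inside 5 SD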
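Test system: HEK293 cells stably expressing human MrgX1 receptor; amount: 15,000 cells per well; doses: compound delivered in addition one of three; times: overnight plating before 1 h dye loading; detection: Fluo-4 NW calcium-flux fluorescence, kinetic read; read-out basis: B-scored fluorescence response ratio; controls: positive and negative controls per plate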
MrgX1 antagonist – human MrgX1 receptor antagonism, primary screen. Q96LB2. MRGX1-HEK293 calcium flux, Fluo-4, BAM8-22 antagonism; stronger effect = lower value. B-score at 10 µM. 1.3% of 310,000 active;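 active means calcium-response B-score plate-corrected more than 3 library SD below zero, starting fluorescence within 5 deviations, no agonist response on first addition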;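 further: peak minus trough fluorescence over baseline after final BAM8-22 challenge near maximal dose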
RGS4 act – potentiators or activators of RGS4; HEK293 M3R/inducible RGS4, carbachol calcium flux Fluo4; stronger effect = lower value; B-score at 10 µM; 0.92% of 310,000 active;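 active means B-score of the integrated calcium signal more than 4 SD below the library mean, with starting fluorescence not abnormally high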;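 further: negative B-score means reduced calcium response which marks RGS4 activation or potentiation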
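Material: Inducible-RGS4 HEK293 cells carrying M3 receptor; also added: carbachol at ECmax as muscarinic agonist stimulus; incubation: compound preincubation 20 min at room temperature before agonist; signal: Fluo4-AM (2 µM) calcium-flux fluorescence, kinetic read; measure: integrated calcium ratio converted to B score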
MrgX1 allo act – allosterically activates human MrgX1 receptor signaling. Q96LB2. MrgX1-HEK293, Fluo-4 calcium flux, FDSS; stronger effect = higher value. B-score at 10 µM. 0.63% of 310,000 active;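 active means plate-corrected calcium response at least 3 library SD above typical, normal starting fluorescence, not activating the receptor alone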;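 further: compound read alongside a low EC10 to EC30 dose of BAM8-22 agonist; peak minus trough fluorescence over baseline measured at the second addition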
RGS4 block – human RGS4 inhibition. 0.45% of 310,000 active. B-score at 10 µM. HEK293 M3R/RGS4 inducible, Fluo-4 calcium flux; stronger effect = higher value; triggered by carbachol at its EC20;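 active means B-score, a plate-corrected calcium signal, over three deviations above library mean, with baseline fluorescence within five deviations of library mean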;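 further: RGS4 expression induced by doxycycline in cells with stable M3 receptor; B-score is computed from the integrated fluorescence ratio over baseline after carbachol; higher B-score means a larger calcium signal and so more RGS4 inhibition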
Target sequence (P49798 whole entry, looked up): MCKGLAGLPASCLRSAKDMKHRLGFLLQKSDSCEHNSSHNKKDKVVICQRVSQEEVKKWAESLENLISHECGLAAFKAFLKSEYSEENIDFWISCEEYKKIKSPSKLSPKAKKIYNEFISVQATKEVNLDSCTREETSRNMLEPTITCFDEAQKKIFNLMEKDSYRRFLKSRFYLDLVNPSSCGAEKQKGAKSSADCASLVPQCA
RGS4 inh valid – validation of RGS4 inhibitors; shares compounds with RGS4 block; HEK293 M3R/RGS4, carbachol calcium Fluo-4 fluorescence; carbachol added at its EC20; 0 = buffer wells, 100 = carbachol control; calcium response, % at 10 µM; 65% of 1,700 active;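 active means duplicate-averaged calcium response above the buffer-only control mean plus 5 SD of those controls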;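 further: integrated fluorescence ratio F max minus min over baseline F0; higher response in RGS4-induced cells means RGS4 inhibition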
M3R Ca ctr – non-induced cell nonspecific activity of RGS4 inhibitors | shares compounds with RGS4 block | HEK293 M3R non-induced, carbachol calcium Fluo-4; submaximal (EC20) carbachol stimulus; buffer wells 0%, carbachol control wells 100% | activity (percent), % at 10 µM | 20% of 1,900 active | AID 493000; call rule not given here;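 further: RGS4 induction absent so cells express M3R without RGS4; higher means more calcium signal and flags a non-specific hit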
RGS4 inh ctr2 – second counter-screen for RGS4 inhibitors: non-induced cells without carbachol; shares compounds with RGS4 block; HEK293 M3R/RGS4 non-induced, Fluo-4 calcium, no carbachol; normalised: buffer wells 0%, carbachol wells 100%; 22% of 1,900 active; calcium response (agonist-mode artifact), % at 10 µM;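 active means duplicate-averaged calcium rise in uninduced cells above buffer wells' mean plus 5 SD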
An asterisk follows results filed as active; i = inactive; / = not tested or not shown. This is a sample that favours compounds with a hit; in the whole collection about 3.5% have one here.

SMILES	MrgX1 ag	MrgX1 antagonist	RGS4 act	MrgX1 allo act	RGS4 block	RGS4 inh valid	M3R Ca ctr	RGS4 inh ctr2
COc1ccc(/C=N/NC(=O)c2sccc2OCc2ccc(F)cc2)cc1OC	i	i	i	i	i	/	/	/
CCOC(=O)C1CCN(Cc2cc(=O)oc3cc(C)c(Cl)cc23)CC1	i	i	i	i	9.3*	5.0%*	i	i
Nc1nc(Nc2ccccc2)nc2c1ncn2[C@@H]1O[C@H](CO)[C@@H](O)[C@H]1O	i	i	i	6.5*	6.2*	24%*	i	357%*
O=C(CNCc1ccccc1)NC1C2CC3CC(C2)CC1C3 (stereo unspecified)	i	i	i	i	i	/	/	/
Cc1ccc(NC(=O)Cn2nc(C(=O)O)c3ccccc3c2=O)c([N+](=O)[O-])c1	i	i	i	i	i	/	/	/
CC(C)(C)OC(=O)n1cc(/C=N/NC(=O)c2ccco2)c2ccccc21	i	i	i	i	i	/	/	/
Cc1ccc(C(C[N+](=O)[O-])c2c(-c3ccccc3O)[nH][nH]c2=O)cc1 (stereo unspecified)	i	i	i	i	6.3*	34%*	68%*	22%*
CC(=O)CCc1oc2c([N+](=O)[O-])cccc2c1-c1ccc(C)o1	i	i	i	i	i	/	/	/
CC(=N\Nc1ccccc1)/C(=N/O)C(=O)Nc1ccccc1	i	i	i	i	i	/	i	i
Clc1ccc(Cn2c(CN3CCCC3)nc3ccccc32)cc1	i	i	i	i	i	/	/	/
O=C(Cc1cccs1)Nc1ccc(S(=O)(=O)N2CCCCC2)cc1	i	i	/	i	/	/	/	/
O=C1C(=O)N(c2ccccn2)C(c2cccc([N+](=O)[O-])c2)/C1=C(/O)c1ccc(Br)cc1 (stereo unspecified)	i	i	i	i	i	/	/	/
COc1ccc(C=C(C(C)=O)C(C)=O)cc1OC	i	i	i	i	18*	28%*	44%*	i
CSc1ccc(CNC(=O)C2CCC(=O)N(Cc3cccc(F)c3)C2)cc1 (stereo unspecified)	i	i	i	i	i	/	/	/
C#CCN1C(=O)S/C(=C\c2cc3c(cc2OC)OCO3)C1=O	i	i	i	i	i	/	/	/
Cc1ccc(Cc2ccc(C(=O)NNC(N)=S)o2)cc1	i	i	i	i	i	/	/	/
O=C(O)CCCCCN1C(=O)C(O)=C(C(=O)/C=C/c2ccccc2)C1c1cccc([N+](=O)[O-])c1 (stereo unspecified)	i	i	i	i	i	/	/	/
Nc1nc(F)nc2c1ncn2[C@@H]1O[C@H](CO)[C@@H](O)[C@H]1O	i	i	i	i	11*	52%*	30%*	i
O=C(N/N=C/c1ccc(O)cc1O)/C(=C/c1ccccc1)CCO	i	i	i	i	9.6*	53%*	38%*	i
CC1CCCCC1NC(=O)c1ccc(NS(=O)(=O)c2ccc3[nH]c(=O)[nH]c3c2)cc1 (stereo unspecified)	i	i	i	i	i	/	/	/

From PubChem
